# From publication PMC4617824 (Cancer research, 2014)
# Key:
# [1] = test system: phosphorylated levels of GST-Cables1 (endogenous Akt); format: cell-based; details: for block of IGF-1-induced enhancement of GST-Cables1 phosphorylation: 10 μM inhibitor 1 h, then 100 ng/ml IGF 15 min, serum-starved cells
# [2] = test system: Akt phosphorylation at T473 (Akt pT473); assay: A549 xenograft tumors: Akt phosphorylation; format: in vivo, lung cancer A549 xenograft mouse model; details: compared with vehicle, Figure S1
# [3] = test system: phosphorylation of Cables1 at T44 and T150; assay: A549 xenograft tumors: Cables1 phosphorylation; format: in vivo, lung cancer A549 xenograft mouse model; details: Figure S1
# 14-3-3ν = 14-3-3ν (UniProt Q04917); assay: TR-FRET titration; details: reference: unphosphorylated T44 peptide; sites T44
# Chain of UniProt Q04917 (Q04917 whole entry, looked up): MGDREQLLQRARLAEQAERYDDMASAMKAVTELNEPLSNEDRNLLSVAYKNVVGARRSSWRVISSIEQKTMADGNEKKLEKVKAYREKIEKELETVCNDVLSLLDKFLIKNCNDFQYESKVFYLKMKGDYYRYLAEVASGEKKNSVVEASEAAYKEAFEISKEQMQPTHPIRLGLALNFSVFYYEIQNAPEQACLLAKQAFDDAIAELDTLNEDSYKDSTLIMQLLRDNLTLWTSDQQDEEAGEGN
# [4] = test system: Cables1 binding to 14-3-3 (GST-Cables1 / His-14-3-3γ); details: COS7 lysates expressing GST-Cables1 and His-14-3-3γ, 0.5 h, room temperature
# Procedure, shortened: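 COS7 cells co-expressing His-14-3-3γ and GST-Cables1 were lysed. Lysates were incubated 0.5 h at room temperature with calf intestinal phosphatase, with phosphatase inhibitors (5 mM Na4P2O7, 5 mM NaF, 5 mM Na3VO4), or untreated. His-14-3-3γ complexes were captured on nickel-charged resin (2 h, 4°C), washed, and eluted by boiling in SDS sample buffer. GST-Cables1 was detected by Western blot.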
molecule,measurement,setting,value
O.O=C(O)C(F)(F)F.O=c1[nH]c2ccccc2n1C1CCN(Cc2ccc(-c3nc4cc5[nH]cnc5cc4nc3-c3ccccc3)cc2)CC1 [AKT1/2 inhibitor],block of IGF-1-induced enhancement of GST-Cables1 phosphorylation,[1],totally blocked
CC(C)n1nc(-c2ccc3oc(N)nc3c2)c2c(N)ncnc21 [INK128],Akt pT473 level in tumors,[2],reduced
same,phosphorylation of Cables1 at T44 in tumors,"[3]; pT44, compared with vehicle",decreased
same,phosphorylation of Cables1 at T150 in tumors,"[3]; pT150, compared with vehicle",decreased
O=c1cc(N2CCOCC2)oc2c(-c3ccccc3)cccc12 [LY294002],block of IGF-1-induced enhancement of GST-Cables1 phosphorylation,[1],totally blocked
Cables1 (from UniProt Q8TDN4-2) pT44 peptide,binding against the reference,14-3-3ν,stronger
"IGF-1: IGF-1, Sigma-Aldrich",phosphorylated levels of GST-Cables1,"[1]; 100 ng/ml IGF, 15 min, cells serum-starved 24 h, GST pull-down, Western blot",markedly enhanced
"CIP: calf intestinal phosphatase (protein, UniProt P19111 20-506, looked up) Intestinal-type alkaline …: LVPVEEEDPAFWNRQAAQALDVAKKLQPIQTAAKNVILFLGDGMGVPTVTATRILKGQMNGKLGPETPLAMDQFPYVALSKTYNVDRQVPDSAGTATAYLCGVKGNYRTIGVSAAARYNQCKTTRGNEVTSVMNRAKKAGKSVGVVTTTRVQHASPAGAYAHTVNRNWYSDADLPADAQMNGCQDIAAQLVNNMDIDVILGGGRKYMFPVGTPDPEYPDDASVNGVRKRKQNLVQAWQAKHQGAQYVWNRTALLQAADDSSVTHLMGLFEPADMKYNVQQDHTKDPTLQEMTEVALRVVSRNPRGFYLFVEGGRIDHGHHDDKAYMALTEAGMFDNAIAKANELTSELDTLILVTADHSHVFSFGGYTLRGTSIFGLAPSKALDSKSYTSILYGNGPGYALGGGSRPDVNDSTSEDPSYQQQAAVPQASETHGGEDVAVFARGPQAHLVHGVEEETFVAHIMAFAGCVEPYTDCNLPAPTTATSIPD",Cables1 binding to 14-3-3 after CIP treatment,[4],reduced
